Assay results published in ChEMBL document CHEMBL1124335, “5-Isoquinolinesulfonamide derivatives. 1. Synthesis and vasodilatory activity of N-(2-guanidinoethyl)-5-isoquinolinesulfonamide derivatives” (1989).

test system: Canis familiaris; test: Compound was evaluated for increasing effect on femoral blood flow (FBF) in femoral artery of anesthetized dogs, compared to Trapidil; ND is no detectable vasodilation.; type: functional, organism-based; conditions: Canis lupus familiaris
Summary of the method: (§1)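 Anesthetized dogs, trachea intubated and ventilated at 12-16 cycles/min, with tidal volume set to hold arterial pH, pCO2 and pO2 within physiological limits. Body temperature kept at 37-38 °C. Drug given locally intra-arterially into the femoral artery, at least three doses per compound. Trapidil 100 μg was given before and after as reference. Femoral blood flow increase read from at least three dose-response curves. Expressed as equieffective dose ratio versus trapidil (mg/mg).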

Row | Structure (SMILES) | FBF
1 | CNC(=N)NCCNS(=O)(=O)c1cccc2cnccc12 | No detectable vasodilation

test system: Canis familiaris; test: Compound was evaluated for increasing effect on femoral blood flow (FBF) in femoral artery of anesthetized dogs, compared to Trapidil; No detectable vasodilation; type: functional, organism-based; conditions: Canis lupus familiaris; summary of the method: as §1

Row | Structure (SMILES) | FBF
2 | N=C(N)NNS(=O)(=O)c1cccc2cnccc12 | No detectable vasodilation

test system: Canis familiaris; test: Increasing effect on femoral blood flow (FBF) in femoral artery of anesthetized dogs.; type: functional, Canis lupus familiaris; conditions: not given; summary of the method: as §1

Row | Structure (SMILES) | Equieffective dose ratio vs trapidil for femoral blood flow increase
3 | Cl.O=S(=O)(NCCNC1=NCCN1)c1cccc2cnccc12 | 24
4 | Cl.O=S(=O)(NCCN=C(Nc1ccccc1)Nc1ccccc1)c1cccc2cnccc12 | >50
5 | Cl.N=C(N)N1CCCN(S(=O)(=O)c2cccc3cnccc23)CC1 | 0.19
6 | Cl.N=C(N)NCCCCCCNS(=O)(=O)c1cccc2cnccc12 | 3.8
7 | Cl.N=C(N)NCCCCNS(=O)(=O)c1cccc2cnccc12 | 16
8 | C/N=C(\NC)NCCNS(=O)(=O)c1cccc2cnccc12.Cl | >50
9 | Cl.N/C(=N\CCNS(=O)(=O)c1cccc2cnccc12)N[N+](=O)[O-] | >10
10 | Cl.N=C(N)NCCNS(=O)(=O)c1cccc2cnccc12 | 1.7
11 | Cl.N=C(N)N1CCN(S(=O)(=O)c2cccc3cnccc23)CC1 | 0.62
12 | CN(CCNS(=O)(=O)c1cccc2cnccc12)C(=N)N.Cl | 1.1
13 | Cl.O=S(=O)(NCCNc1ncccn1)c1cccc2cnccc12 | >30
14 | COc1ccc([C@@H]2Sc3ccccc3N(CCN(C)C)C(=O)[C@@H]2OC(C)=O)cc1.Cl [DILTIAZEM HYDROCHLORIDE] | 0.21
15 | Cl.N=C(N)NCCCNS(=O)(=O)c1cccc2cnccc12 | 4.3
16 | Cl.N#CNC(=N)NCCNS(=O)(=O)c1cccc2cnccc12 | >50
17 | CC1CN(S(=O)(=O)c2cccc3cnccc23)C(C)CN1C(=N)N.Cl (stereo not drawn) | 1.6
18 | CN(CCN=C(N)N)S(=O)(=O)c1cccc2cnccc12.Cl | 1.8
